# Data reported in the EternaBench riboswitch data.
# Test system: MS2 coat protein
# Test: apparent Kd, MS2 coat protein; higher = weaker binding; RNA-MaP array; FMN 200 µM where present
# Method in brief: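 Designs on Illumina sequencing-chip clusters, transcribed by stalled E. coli RNA polymerase, were exposed to SNAP-549-labelled MS2 coat protein in doubling steps from 0.7 or 1.5 nM up to 3 µM, without and then with constant ligand. The buffer held 100 mM Tris-HCl pH 7.5, 80 mM KCl, 4 mM MgCl2, BSA, DTT, yeast tRNA and Tween-20. Apparent Kd values are medians of filtered per-cluster binding-curve fits to green signal normalised to red-channel RNA signal and control-cluster median Fmax.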
# [1] = designed as: ON switch for flavin mononucleotide, no ligand
# [2] = ligand present: flavin mononucleotide, designed as: ON switch for flavin mononucleotide
# [3] = designed as: OFF switch for flavin mononucleotide, no ligand
# [4] = ligand present: flavin mononucleotide, designed as: OFF switch for flavin mononucleotide
Sequence,apparent Kd [1],apparent Kd [2],apparent Kd [3],apparent Kd [4]
UGGUACUAGGGAGGAUAUGGGAAGGUACAUGAGGAUCACCCAUGUUUAAGAAUGCCGAGAGGCAACUAGAAGGCCCUAGUACCU,204 nM,13.6 nM,–,–
UUAUUUAGGUAGGAUAUCGAUAUCAAUCCCUAUCGAGAAGGGUCUACAUGAGGAUCACCCAUGUUAGCAUGUUU,–,–,21.2 nM,19.2 nM
GCCCGCGCUAAGGAUAUCAGGGUUAAAAUAGUAUGAGAAGGUAGCACAUGAGGAUCACCCAUGUGUCCCUUAUG,–,–,16.5 nM,17.3 nM
GUAGCUUAUGAGAAGGCGAUCAUGAAACAUGAUCGAGGAUAUCAUGUAAACAUGAGGAUCACCCAUGUAUGGGUAUUAUGCUAC,313 nM,42.9 nM,–,–
AAAGUUGGUAGGCCCUUGGAACAUGAGGAUCACCCAUGUAAGGAGGAUAUGCCCGGUACCCGCUGGCAGAAGGCCUUAUAAGAA,–,–,20.5 nM,143 nM
AUUAUUAUAUUAUACAUGAGGAUCACCCAUGUUAUAAGUCAUGAGGAUAUGGUUUUGUAGAUUUUCCAGAAGGCAUUUAACUUA,13.3 nM,7.8 nM,–,–
GGUGGCGUGAUAACGCUAGAUAUAACAUGAGGAUCACCCAUGUAGGAUAUCCCGCCGAGAGGGCGGGAGAAGGACAACCAAUGG,–,–,40.9 nM,34 nM
GUAGAGUCAGGAUAUACGAGAUCGAAAGAUCUGUGAUCCAUACAUGAGGAUCACCCAUGUAGAAGGGACUCUAC,–,–,33.7 nM,364 nM
AUUUUACAUGAGGAUCACCCAUGUUUUGGUGGGUCAGGAUAUAGAUCGGAUGAGUUCUGGCUAGAAGGGACAUAUA,75.9 nM,66.4 nM,–,–
AGUUAAUAUCGAGGAUAUCCUCAUAAACAUGAGGAUCACCCAUGUUAACAUGGAGAAGGCGAUAUUAACAGCAUGUUACAUGCA,268 nM,20.2 nM,–,–
CCCAGUUAGGAAGGAUAUUGUACAUGAGGAUCACCCAUGUAAUAAAUGAGGAUCUCGGAUGUAUACAAGAAGGUCCGGAUAGGC,–,–,71.6 nM,136 nM
GGUCCACAUGAGGAUCACCCAUGUCAGGAUAUAUACGGCACAAUAAUAAGUGCCGCCCAUAGAAGGGACGCUGG,–,–,15.7 nM,26.1 nM
AAUUUAAUACAUGAGGAUCACCCAUGUAAUACUAGUAAGAUCUAGGAUAUCAGCUCGUUUAGAGCUGAGAAGGAGAUCACAUGU,86.3 nM,26 nM,–,–
AUAAACAUGAGGAUCACCCAUGUGAGAAGGCGCAUUACUAUAUUUAUACACUUUAAUACUAACAGCGAGGAUAUCACCUCAUAA,–,–,15.8 nM,24.7 nM
UUAAUGUGAGGAUAUCAAGAGAGAAAGAGUAAUGGUAAAUAUGAGAAGGCACAUGAGGAUCACCCAUGUUCUUC,–,–,15.9 nM,15.5 nM
UAUAUAUAGUAAGGAUAUGUAAUUACUUUAUAAACAGAAGGUACUGACAUGAGGAUCACCCAUGUUUUAGUGUGGGCAUGUAGA,–,–,87 nM,113 nM
CAUGAUCAUGUAGGAUAUAUACUGGAAUACAGUAUAGAAGGACAUGAGGAUCACCCAUGUUAUGUGCCUCCAAGUAAGAUCAUG,–,–,18.5 nM,24.7 nM
AAGAAGGACGCAGGAUAUCCAGGACCUCCCGCAGGAGAAGGGCGAAACAUGAGGAUCACCCAUACAUGAGGAUCACCCAUGUAA,–,–,33 nM,36.3 nM
GCCAUCAUAUGAGGAUAUGACACCGAAACGGUGUCAGAAGGCAUGUCGAUAGACAUGAGGAUCACCCAUGUAUAAAUGAUGGCA,780 nM,118 nM,–,–
CCGUGACAUGAGGAUCACCCAUGUACUCGAGAAAUCGAGUGUAGAAGGGUGACCGGUCGUUUGGCACAGGAUAUACACGGUGUG,16.6 nM,8.92 nM,–,–
AGCACGAAAGUGCAACGAUGUACGAGAAGGACAUGAGGAUCACCCAUGUAGCAGUAACUGCAAAUGUAGGAUAUCGUACAUCGA,–,–,6.54 nM,14.7 nM
CUGAUGUAAGGAUAUGUGUAGAAAUCAAAUCGGAUAUUCUAACAGAAGGUACAUGAGGAUCACCCAUGUGAGAA,–,–,39.7 nM,71.2 nM
UGGUUUGGGCUAGAUGCACAGACAUGAGGAUCACCCAUGUCUGAGGAUAUGCGUCAACAUAGGCAGCAGAAGGCAGACAUUCGC,–,–,16.8 nM,30.5 nM
